For assay [1], the system named is Friend leukemia cell line. In words: Inhibitory activity against cellular differentiation in Friend erythroleukemia cells as percentage of benzidine - positive cells. It is filed as functional, Mus musculus. The gist of the method:
(§1)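 Parental Friend murine erythroleukemia cells in exponential growth, seeded at (7–8) × 10⁴ cells/mL in Dulbecco's modified Eagle's MEM with 15% fetal bovine serum and 2 mM L-glutamine under 10% CO₂. Exposed to graded 2.5-fold concentration increases. On day 6, hemoglobin-containing cells staining blue with acidic 3,3',5,5'-tetramethylbenzidine peroxide were counted cytologically and reported as percent benzidine-positive cells.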

Assay [2] deals with Friend leukemia cell line. In words: Inhibitory activity against cellular replication in Friend erythroleukemia cells as growth inhibition. It is filed as functional. Particulars: Mus musculus, read-out: ID50 (the source's name). The essentials:
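Exponentially growing parental Friend erythroleukemia cells at (7–8) × 10⁴ cells/mL in DMEM with 15% FBS under 10% CO₂. Incubated with graded 2.5-fold concentration steps. Cell number was counted on day 3 with a particle counter, and percent growth inhibition was calculated from log cell number.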

In assay [3] the test system is Friend leukemia cell line. The experiment in a line: Inhibitory activity against cellular differentiation in Friend erythroleukemia cells as optimal concentration required for maximum activity. It is filed as functional, Mus musculus. The essentials:
as §1

In assay [4] the test system is Friend erythroleukemia cells, HGPRT- (Mus musculus). In words: Inhibitory activity against cellular replication in hypoxanthine-guanine phosphoribosyltransferase (HGPRT-) Friend murine erythroleukemia cells. Particulars: read-out: ID50 (the source's name).

As for `Nc1nc2c([nH]c(=O)n2[C@H]2C[C@H](O)[C@@H](CO)O2)c(=O)[nH]1`, in assay [1], the Benzidine positive cells is 62%. The IC50 in assay [2] and in assay [4] was 0.39 mM in each case. The Optimal concentration in assay [3] was 0.2 mM.
Take `Nc1nc(O)c2nc(N)n([C@@H]3O[C@H](CO)[C@@H](O)[C@H]3O)c2n1`: the Benzidine positive cells in assay [1] is 34%. For the same molecule, the IC50 in assay [2] and in assay [4] was 1.7 mM throughout. The Optimal concentration in assay [3] stood at 0.4 mM.
Consider `Nc1nc(O)c2nc(S)n([C@@H]3O[C@H](CO)[C@@H](O)[C@H]3O)c2n1`, for which the Benzidine positive cells in assay [1] is given as 4%. In addition, the IC50 in assay [2] and in assay [4] was 3.5 mM each time. Further, the Optimal concentration in assay [3] was determined as 2 mM.
The molecule `Nc1nc(O)c2nc(Br)n([C@H]3C[C@H](O)[C@@H](CO)O3)c2n1` came in with a Benzidine positive cells in assay [1] of 20%. For the same molecule, the IC50 in assay [2] and in assay [4] was above 5 mM each time. Besides, the Optimal concentration in assay [3] is recorded as 7 mM.
On to `Nc1nc(O)c2nc(OCc3ccccc3)n([C@H]3C[C@H](O)[C@@H](CO)O3)c2n1`, for which, in assay [1], the Benzidine positive cells is recorded as 7%. For the same molecule, the IC50 in assay [2] and in assay [4] was above 5 mM each time. The same molecule showed an Optimal concentration in assay [3] of 7 mM.
As for `COc1nc2c(O)nc(N)nc2n1[C@H]1C[C@H](O)[C@@H](CO)O1`, in assay [1], the Benzidine positive cells is 22%. Also, the IC50 in assay [2] and in assay [4] was above 5 mM throughout. The molecule further yielded an Optimal concentration in assay [3] of 5 mM.
Take `CNc1nc2c(=O)[nH]c(N)nc2n1[C@@H]1O[C@H](CO)[C@@H](O)[C@H]1O`: the Benzidine positive cells in assay [1] is given as 42%. Besides, the IC50 amounted to 2.9 mM in assay [2] and 4.9 mM in assay [4]. For the same molecule, the Optimal concentration in assay [3] is reported as 1 mM.
On the same counts, the results for `CN(C)c1nc2c(=O)[nH]c(N)nc2n1[C@@H]1O[C@H](CO)[C@@H](O)[C@H]1O` are 68%, above 5 mM, above 5 mM and 5 mM.
In assay [1], `Nc1nc2c(nc(Br)n2[C@@H]2O[C@H](CO)[C@@H](O)[C@H]2O)c(=O)[nH]1` yielded a Benzidine positive cells of 6%. Besides, the IC50 in assay [2] and in assay [4] was 5.1 mM throughout. The Optimal concentration in assay [3] came out at 5 mM.
On to `Nc1nc(O)c2nc(OCc3ccccc3)n(C3O[C@H](CO)[C@@H](O)[C@H]3O)c2n1` (stereo partly specified), for which the Benzidine positive cells in assay [1] turned out to be 4%. Besides, the IC50 in assay [2] and in assay [4] was above 8 mM in each case. Moreover, the Optimal concentration in assay [3] worked out at 8 mM.
For `[N-]=[N+]=Nc1nc2c(O)nc(N)nc2n1C1O[C@H](CO)[C@@H](O)[C@H]1O` (stereo partly specified), the Benzidine positive cells in assay [1] was 12%. In addition, the IC50 in assay [2] and in assay [4] was 3.6 mM throughout. The molecule also showed an Optimal concentration in assay [3] of 2 mM.
Turning to `COc1nc2c(O)nc(N)nc2n1C1O[C@H](CO)[C@@H](O)[C@H]1O` (stereo partly specified), the Benzidine positive cells in assay [1] was found to be 7%. Moreover, the IC50 in assay [2] and in assay [4] was above 8 mM in each case. This molecule registered an Optimal concentration in assay [3] of 8 mM.
In turn, `CSc1nc2c(O)nc(N)nc2n1C1O[C@H](CO)[C@@H](O)[C@H]1O` (stereo partly specified) gave a Benzidine positive cells in assay [1] of 11%. Moreover, the IC50 in assay [2] and in assay [4] was above 8 mM in each case. In assay [3], this molecule came in with an Optimal concentration of 5 mM.
The molecule `Nc1nc(O)c2nc(NO)n(C3O[C@H](CO)[C@@H](O)[C@H]3O)c2n1` (stereo partly specified) returned a Benzidine positive cells in assay [1] of 7%. In addition, the IC50 in assay [2] was above 5 mM. Further, the Optimal concentration in assay [3] is given as 6 mM.
In assay [1], `CS(=O)(=O)c1nc2c(O)nc(N)nc2n1C1O[C@H](CO)[C@@H](O)[C@H]1O` (stereo partly specified) returned a Benzidine positive cells of 30%. For the same molecule, the IC50 in assay [2] turned out to be 5.4 mM; in assay [4] it was 10 mM. In assay [3], this molecule returned an Optimal concentration of 5 mM.
In the same order, the values of `Nc1nc2c(nc(O)n2[C@@H]2O[C@H](CO)[C@@H](O)[C@H]2O)c(=O)[nH]1` [8-HYDROXYGUANOSINE] are 33%, 8 mM, 8 mM and 5 mM.
For the molecule `Nc1nc(O)c2ncn([C@H]3C[C@H](O)[C@@H](CO)O3)c2n1` [DEOXYGUANOSINE], the Benzidine positive cells in assay [1] came out at 0%. The IC50 in assay [2] was determined as 0.29 mM; in assay [4], 0.49 mM.
`C[S+](C)[O-]` [DIMETHYL SULFOXIDE] came in with a Benzidine positive cells in assay [1] of 70%. The molecule further showed an Optimal concentration in assay [3] of 200 mM.
On to `Nc1nc2c(ncn2[C@@H]2O[C@H](CO)[C@@H](O)[C@H]2O)c(=O)[nH]1` [GUANOSINE], for which the Benzidine positive cells in assay [1] was found to be 0%. In addition, the IC50 turned out to be 1.2 mM in assay [2] and 7.8 mM in assay [4].

The values above are taken from ChEMBL document CHEMBL1123086, “8-Substituted guanosine and 2'-deoxyguanosine derivatives as potential inducers of the differentiation of Friend erythroleukemia cells” (1985).
